Experimental data gathered from unrelated publications.
Each line is one published result; the experiments were not run side by side.
Target: TGF-beta receptor type-2 (TGFBR2, Homo sapiens, UniProt P37173)

`O=C(NCCCN1CCOCC1)c1ccc(Nc2nccc(-c3cc4ccccc4s3)n2)cc1` gave a remaining binding of 64% (binding; competition with immobilised ligand; 1 µM).
`CN(C)c1nccc(-c2cnn3ncccc23)n1` gave a remaining binding of 73% (binding; 1 µM).
The remaining binding of `COc1ccc2c(O[C@@H]3C[C@H]4C(=O)N[C@]5(C(=O)O)CC5/C=C\CCCCC[C@H](NC(=O)OC5CCCC5)C(=O)N4C3)cc(-c3csc(NC(=O)C(C)C)n3)nc2c1C` (stereo partly drawn) is reported as 93% (cell-free assay; competition with immobilised ligand; 1 µM).
`c1cncc(-c2cccc(Nc3nccc(NC4CCCCC4)n3)c2)c1` gave a remaining binding of 30% (binding; competition with immobilised ligand; 10 µM).
With `COc1cnc(Nc2cccc(S(N)(=O)=O)c2)nc1N1CCN(c2ccccc2)C(=O)C1` the remaining binding was 100% (binding; competition with immobilised ligand; 1 µM).
The remaining binding of `CO[C@@H](C)c1c(Nc2ccc([C@@H](N(C)C(=O)C3CCS(=O)(=O)CC3)C(F)(F)F)cc2)cnc2cc(Cl)nn12` is reported as 100% (cell-free assay; competition with immobilised ligand; 1 µM).
The remaining binding of `COc1ccnn2ncc(-c3ccnc(N(C)C)n3)c12` is reported as 100% (binding; 1 µM).
For `COc1ncc2cc3ccccc3nc2c1C#N`, the remaining binding was 100% (cell-free assay; competition with immobilised ligand; 5 µM).
`CCN1CCN(Cc2ccc(C(=O)Nc3ccc(C)c(Oc4ccc5c(c4)CC(=O)N5)c3)cc2C(F)(F)F)CC1` has a remaining binding of 100% (binding; competition with immobilised ligand; 1 µM).
`CN(CCCC(F)(F)F)c1nccc(-c2cnn3ncccc23)n1` has a remaining binding of 73% (binding; 1 µM).
With `O=C(Nc1c[nH]nc1C(=O)NC1CCNCC1)c1cc(F)cc(F)c1` the remaining binding was 90% (binding; competition with immobilised ligand; 1 µM).
The remaining binding of `Cc1cnn2ncc(-c3ccnc(N(C)C)n3)c2c1` is reported as 80% (binding; 1 µM).
With `O=C(NCCCN1CCOCC1)c1ccc(Nc2ncc(Cl)c(-c3ccc(Cl)s3)n2)cc1` the remaining binding was 100% (binding; competition with immobilised ligand; 1 µM).
`O=C(NS(=O)(=O)c1ccc(NCC2CCOCC2)c([N+](=O)[O-])c1)c1ccc(N2CCN(Cc3ccc(C(F)(F)F)cc3-c3ccc(Cl)cc3)CC2)cc1Oc1cnc2[nH]ccc2c1` has a remaining binding of 76% (cell-free assay; competition with immobilised ligand; 1 µM).
The remaining binding of `C[C@@H]1CCN(c2nccc(-c3cnn4ncccc34)n2)C1` is reported as 100% (binding; 1 µM).
`COc1cc(-c2cn(C3CCc4c(F)cccc4N(CC(F)(F)F)C3=O)nn2)ccc1-n1cnc(C)c1` (stereo not drawn) has a remaining binding of 100% (cell-free assay; competition with immobilised ligand; 1 µM).
The remaining binding of `FC(F)(F)Oc1cccc(-c2cnc3ccc(-c4ccncc4)nn23)c1` is reported as 66% (cell-free assay; competition with immobilised ligand; 5 µM).
For `CC1=C(C#N)[C@@H](c2ccc3[nH]nc(C)c3c2)C(C#N)=C(c2ccc(Cl)cc2)N1`, the remaining binding was 74.6% (cell-free assay; competition with immobilised ligand; 1 µM).
`O=C(c1ccc(Nc2ncc(Cl)c(-c3cc4ccccc4s3)n2)cc1)N1CCC(N2CCCC2)CC1` gave a remaining binding of 84% (binding; competition with immobilised ligand; 1 µM).
`CN(C)c1ncc(F)c(-c2cnn3ncccc23)n1` has a remaining binding of 100% (binding; 1 µM).
The remaining binding of `CNCc1ccccc1-c1csc([C@H](C)Nc2nc(C)nc3cc(OC)c(OC)cc23)c1` is reported as 97% (cell-free assay; competition with immobilised ligand; 1 µM).
